Values after ≈ are worked out from the molar mass of the structure shown. Active and inactive are the calls of the source. The rule behind the calls is not given here.
Key:
Staphylococcus aureus [1] = assay: Bactericidal activity against methicillin-resistant Staphylococcus aureus USA400 NRS123 clinical isolate assessed as disruption of bacterial membrane by measuring leakage of 280 nM absorbing material at 5 times MIC after 30 mins by spectrophotometric method; type: functional
Staphylococcus aureus [2] = assay: Bactericidal activity against vancomycin-resistant Staphylococcus aureus VRSA4 after 18 hrs by broth microdilution method; type: functional; conditions: VRSA4, 18 h
How it was run: (§1)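 From MIC wells without visible growth, 5 uL spotted onto Tryptic soy agar, incubated 37 °C for at least 18 h; MBC taken as lowest concentration giving 99.9% growth inhibition.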

Staphylococcus aureus [3] = assay: Bactericidal activity against methicillin-resistant Staphylococcus aureus USA300 NRS384 clinical isolate after 18 hrs by broth microdilution method; type: functional; conditions: USA300 NRS384, 18 h; how it was run: as §1
Staphylococcus aureus [4] = assay: Antibacterial activity against methicillin-resistant Staphylococcus aureus USA400 infected in Caenorhabditis elegans AU37 harboring (sek-1(km4);glp-4(bn2)I) mutant assessed as reduction in colony forming units at 10 ug/ml after 20 hrs by microscopic method relative to control; type: functional; set-up: scale not given: the % may be the effect or the level left
How it was run: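 C. elegans AU37 L4/adult worms infected on MRSA USA400 lawn 6 h, washed in M9; 15-25 worms per well treated with 10 µg/mL in triplicate for 20 h, PBS negative control; worms lysed with silicon carbide, plated on TSA with 5 µg/mL nalidixic acid, 37 °C 18 h; CFU per worm, Student's t-test with Holm-Sidak correction.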

Staphylococcus aureus [5] = assay: Antibacterial activity against vancomycin-resistant Staphylococcus aureus VRSA10 after 20 hrs by broth microdilution method; type: functional; conditions: VRSA10, 20 h
How it was run: (§2)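 CLSI broth microdilution in cation-adjusted Mueller Hinton broth; compounds serially diluted, triplicate samples; 37 °C, 20 h. MIC read visually as lowest concentration with no visible growth; mean of triplicate determinations reported.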

Staphylococcus aureus [6] = assay: Bactericidal activity against methicillin-resistant Staphylococcus aureus USA100 NRS382 clinical isolate after 18 hrs by broth microdilution method; type: functional; conditions: USA100 NRS382, 18 h; how it was run: as §1
Staphylococcus aureus [7] = assay: Bactericidal activity against methicillin-resistant Staphylococcus aureus USA200 NRS383 clinical isolate after 18 hrs by broth microdilution method; type: functional; conditions: USA200 NRS383, 18 h; how it was run: as §1
Staphylococcus aureus [8] = assay: Bactericidal activity against Staphylococcus aureus RN4220 NRS107 clinical isolate after 18 hrs by broth microdilution method; type: functional; conditions: RN4220 NRS107, 18 h; how it was run: as §1
Staphylococcus aureus [9] = assay: Bactericidal activity against vancomycin-resistant Staphylococcus aureus VRSA10 after 18 hrs by broth microdilution method; type: functional; conditions: VRSA10, 18 h; how it was run: as §1
Staphylococcus aureus [10] = assay: Bactericidal activity against methicillin-resistant Staphylococcus aureus USA400 infected in mouse J774 cells assessed as reduction in colony forming units at 16 ug/ml after 24 hrs by time kill assay relative to control; type: functional
How it was run: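 J774 murine macrophages in DMEM/10% FBS infected with MRSA USA400 at MOI ~100:1 for 1 h, extracellular bacteria killed with gentamicin 50 µg/mL; treated at 16 µg/mL in triplicate; after 4, 8 or 24 h cells washed, lysed with 0.1% Triton X-100, plated for CFU; percent reduction versus untreated, t-test.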

Staphylococcus aureus [11] = assay: Bactericidal activity against methicillin-resistant Staphylococcus aureus USA400 NRS123 clinical isolate assessed as disruption of bacterial membrane by measuring leakage of 260 nM absorbing material at 5 times MIC after 30 mins by spectrophotometric method; type: functional
Staphylococcus aureus [12] = assay: Antibacterial activity against vancomycin-resistant Staphylococcus aureus VRSA4 after 20 hrs by broth microdilution method; type: functional; conditions: VRSA4, 20 h; how it was run: as §2
Staphylococcus aureus [13] = assay: Bactericidal activity against methicillin-resistant Staphylococcus aureus USA400 NRS123 clinical isolate after 18 hrs by broth microdilution method; type: functional; conditions: USA400 NRS123, 18 h; how it was run: as §1
Staphylococcus aureus [14] = assay: Antibacterial activity against methicillin-resistant Staphylococcus aureus USA100 NRS382 clinical isolate after 20 hrs by broth microdilution method; type: functional; conditions: USA100 NRS382, 20 h; how it was run: as §2
Staphylococcus aureus [15] = assay: Bactericidal activity against methicillin-resistant Staphylococcus aureus USA400 assessed as time required to reduce log10CFU of bacterial load at 4 times MIC by time kill assay; type: functional
Staphylococcus aureus [16] = assay: Antibacterial activity against methicillin-resistant Staphylococcus aureus USA100 NRS382 clinical isolate preincubated followed by bacterial subculturing for 2 weeks; type: functional
Staphylococcus aureus [17] = assay: Antibacterial activity against methicillin-resistant Staphylococcus aureus USA200 NRS383 clinical isolate preincubated followed by bacterial subculturing for 2 weeks; type: functional
Staphylococcus aureus [18] = assay: Antibacterial activity against methicillin-resistant Staphylococcus aureus USA400 NRS123 clinical isolate after 20 hrs by broth microdilution method; type: functional; conditions: USA400 NRS123, 20 h; how it was run: as §2
J774 = assay: Cytotoxicity against mouse J774 cells at 8 ug/ml after 24 hrs by MTS assay; type: cell-based; conditions: j774, 24 h
How it was run: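 Murine macrophages cultured in DMEM plus 10% FBS, 37 °C, 5% CO2; compounds at 8, 16, 32, 64 µg/mL in triplicate for 24 h against DMSO-matched controls. MTS reagent 4 h, read at OD490. Viability as % of DMSO control (triplicate mean ± SD); one-way ANOVA, Dunnett's post hoc, P < 0.05.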

Staphylococcus aureus [19] = assay: Antibacterial activity against methicillin-resistant Staphylococcus aureus USA200 NRS383 clinical isolate after 20 hrs by broth microdilution method; type: functional; conditions: USA200 NRS383, 20 h; how it was run: as §2
Staphylococcus aureus [20] = assay: Antibacterial activity against methicillin-resistant Staphylococcus aureus USA300 NRS384 clinical isolate after 20 hrs by broth microdilution method; type: functional; conditions: USA300 NRS384, 20 h; how it was run: as §2
HaCaT [21] = assay: Cytotoxicity against human HaCaT cells up to 32 ug/ml after 2 hrs by MTS assay; type: cell-based
How it was run: (§3)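 Keratinocytes grown in DMEM with 10% FBS at 37 °C, 5% CO2; exposed in triplicate to 8, 16, 32 and 64 µg/mL for 2 h. DMSO-matched controls. MTS added for 4 h, absorbance at 490 nm. Viability expressed as % of DMSO-treated cells (mean of triplicate ± SD); one-way ANOVA with Dunnett's test, P < 0.05.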

Staphylococcus aureus [22] = assay: Antibacterial activity against Staphylococcus aureus RN4220 NRS107 clinical isolate after 20 hrs by broth microdilution method; type: functional; conditions: RN4220 NRS107, 20 h; how it was run: as §2
Staphylococcus aureus [23] = assay: Antibacterial activity against methicillin-resistant Staphylococcus aureus USA400 NRS123 clinical isolate preincubated followed by bacterial subculturing for 2 weeks; type: functional
Staphylococcus aureus [24] = assay: Antibacterial activity against methicillin-resistant Staphylococcus aureus USA300 NRS384 clinical isolate preincubated followed by bacterial subculturing for 2 weeks; type: functional
[25] = Intrinsic clearance in human liver microsomes in presence of NADPH by LC-MS/MS method; type: ADME, microsome; conditions: read-out: CLH
[26] = Half life in human liver microsomes in absence of NADPH by LC-MS/MS method; type: ADME, microsome
[27] = Intrinsic clearance in human liver microsomes in absence of NADPH by LC-MS/MS method; type: ADME, microsome; conditions: read-out: CLH
[28] = Half life in human liver microsomes in presence of NADPH by LC-MS/MS method; type: ADME, microsome
[29] = Apparent permeability across basolateral to apical side in human Caco2 cells at 10 uM after 2 hrs by LC-MS/MS method; type: ADME, cell-based; conditions: Caco-2
[30] = Apparent permeability across apical to basolateral side in human Caco2 cells at 10 uM after 2 hrs by LC-MS/MS method; type: ADME, cell-based; conditions: Caco-2
HaCaT [31] = assay: Cytotoxicity against human HaCaT cells up to 64 ug/ml after 2 hrs by MTS assay; type: cell-based; how it was run: as §3

Compound | MBC (Staphylococcus aureus [2]) [µg/mL] | MBC (Staphylococcus aureus [3]) [µg/mL] | MIC (Staphylococcus aureus [5]) [µg/mL] | MBC (Staphylococcus aureus [6]) [µg/mL] | MBC (Staphylococcus aureus [7]) [µg/mL] | MBC (Staphylococcus aureus [8]) [µg/mL] | MBC (Staphylococcus aureus [9]) [µg/mL] | MIC (Staphylococcus aureus [12]) [µg/mL] | MBC (Staphylococcus aureus [13]) [µg/mL] | MIC (Staphylococcus aureus [14]) [µg/mL] | Time (Staphylococcus aureus [15]) | Activity (Staphylococcus aureus [16]) | Activity (Staphylococcus aureus [17]) | MIC (Staphylococcus aureus [18]) [µg/mL] | MIC (Staphylococcus aureus [19]) [µg/mL] | MIC (Staphylococcus aureus [20]) [µg/mL] | MIC (Staphylococcus aureus [22]) [µg/mL] | Activity (Staphylococcus aureus [23]) | Activity (Staphylococcus aureus [24]) | further results
CN[C@H](CC(C)C)C(=O)N[C@H]1C(=O)N[C@@H](CC(N)=O)C(=O)N[C@H]2C(=O)N[C@H]3C(=O)N[C@H](C(=O)N[C@H](C(=O)O)c4cc(O)cc(O)c4-c4cc3ccc4O)[C@H](O)c3ccc(c(Cl)c3)Oc3cc2cc(c3O[C@@H]2O[C@H](CO)[C@@H](O)[C@H](O)[C@H]2O[C@H]2C[C@](C)(N)[C@H](O)[C@H](C)O2)Oc2ccc(cc2Cl)[C@H]1O [VANCOMYCIN] | > 128 | 1 (≈ 0.69 µM) | > 128 | < 1 | 0.5 (≈ 0.345 µM) | 1 (≈ 0.69 µM) | > 128 | > 128 | 0.5 (≈ 0.345 µM) | < 1 | 24 h |  |  |  |  |  |  |  |  | Activity (Staphylococcus aureus [1]): inactive; Activity (Staphylococcus aureus [4]): 25%; Activity (Staphylococcus aureus [10]): inactive; Activity (Staphylococcus aureus [11]): inactive
C/C(=N\NC(=N)N)c1ccc(NC(=O)Nc2ccc(OCCC(C)C)cc2)cc1 | 4 (≈ 10.1 µM) | 4 (≈ 10.1 µM) | 2 (≈ 5.04 µM) | 4 (≈ 10.1 µM) | 4 (≈ 10.1 µM) | 4 (≈ 10.1 µM) | 4 (≈ 10.1 µM) | 4 (≈ 10.1 µM) | 4 (≈ 10.1 µM) | 4 (≈ 10.1 µM) | <=4 hr | Active | Active | 2 (≈ 5.04 µM) | 2 (≈ 5.04 µM) | 2 (≈ 5.04 µM) | 2 (≈ 5.04 µM) | Active | Active | Activity (Staphylococcus aureus [1]): inactive; Activity (J774): Toxic; Activity (Staphylococcus aureus [11]): inactive; Activity (HaCaT [21]): Non-Toxic
Cc1ncc2n1-c1ccc(Cl)cc1C(c1ccccc1F)=NC2 [MIDAZOLAM] |  |  |  |  |  |  |  |  |  |  |  |  |  |  |  |  |  |  |  | microsomal CLint [25]: 402 µL/min/mg; half-life [26]: > 240 min; microsomal CLint [27]: < 9.6 µL/min/mg; half-life [28]: 5.7 min
CC(=O)CC(c1ccccc1)c1c(O)c2ccccc2oc1=O (stereo not given) [WARFARIN] |  |  |  |  |  |  |  |  |  |  |  |  |  |  |  |  |  |  |  | Papp B→A at 2 h, 10 µM [29]: 20.3 ×10⁻⁶ cm/s; microsomal CLint [25]: < 9.6 µL/min/mg; microsomal CLint [27]: < 9.6 µL/min/mg; Papp A→B at 2 h, 10 µM [30]: 27.7 ×10⁻⁶ cm/s
CNC(=C[N+](=O)[O-])NCCSCc1ccc(CN(C)C)o1 [RANITIDINE] |  |  |  |  |  |  |  |  |  |  |  |  |  |  |  |  |  |  |  | Papp B→A at 2 h, 10 µM [29]: 2.31 ×10⁻⁶ cm/s
CCCCCOc1ccc(NC(=O)Nc2ccc(/C(C)=N/NC(=N)N)cc2)cc1 | 4 (≈ 10.1 µM) | 4 (≈ 10.1 µM) | 4 (≈ 10.1 µM) | 4 (≈ 10.1 µM) | 4 (≈ 10.1 µM) | 8 (≈ 20.2 µM) | 8 (≈ 20.2 µM) | 4 (≈ 10.1 µM) | 16 (≈ 40.4 µM) | 4 (≈ 10.1 µM) |  | Active | Active | 4 (≈ 10.1 µM) | 4 (≈ 10.1 µM) | 4 (≈ 10.1 µM) | 4 (≈ 10.1 µM) | Active | Active | Activity (HaCaT [31]): Non-Toxic
C/C(=N\NC(=N)N)c1ccc(NC(=O)Nc2ccc(OCCCC(C)C)cc2)cc1 | 4 (≈ 9.74 µM) | 8 (≈ 19.5 µM) | 4 (≈ 9.74 µM) | 8 (≈ 19.5 µM) | 8 (≈ 19.5 µM) | 4 (≈ 9.74 µM) | 4 (≈ 9.74 µM) | 4 (≈ 9.74 µM) | 8 (≈ 19.5 µM) | 4 (≈ 9.74 µM) | <=4 hr | Active | Active | 4 (≈ 9.74 µM) | 4 (≈ 9.74 µM) | 8 (≈ 19.5 µM) | 4 (≈ 9.74 µM) | Active | Active | 
